Results on 21 molecules are retold here after ChEMBL document CHEMBL1149314, “Synthesis of AZT 5'-triphosphate mimics and their inhibitory effects on HIV-1 reverse transcriptase” (J Med Chem, 2004).

Where only a bound is given, the exact number is not on record here.

Molecular target in one data set: not listed separately
As to the kind of experiment: Inhibition of HIV1 reverse transcriptase. On the set-up: species or system Human immunodeficiency virus 1.
Settings: not given
In outline: (§1)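 HIV reverse transcriptase (type B, 66 kDa subunit) at 2 nM with 1 µg/mL primed poly(A) RNA and 5 µM dTTP, in 50 mM Tris-HCl pH 8.1, 6.5 mM MgCl2, 100 mM NaCl and 10 mM DTT. Compounds were tested up to 500 µM final. Reactions were started with enzyme, run 10 min at 37 °C and stopped with EDTA. DNA was read by PicoGreen fluorescence (ex 480/em 538 nm), with no-enzyme or no-dTTP blanks. Percent inhibition was blank-corrected; Ki came from titration fitted to a competitive model.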
As for `CNP(=O)(O)C(F)(F)P(=O)(O)OP(=O)(O)OC[C@@H]1O[C@H](n2cc(C)c(=O)[nH]c2=O)C[C@H]1N=[N+]=[N-]`, the Ki – broadly, the dissociation constant of the complex between target and ligand, obtained from inhibition or displacement – is 124 nM.

In turn, `Cc1cn([C@@H]2C[C@@H](N=[N+]=[N-])[C@H](COP(=O)(O)OP(=O)(O)C(F)(F)P(=O)(O)Nc3ccccc3)O2)c(=O)[nH]c1=O` returned a Ki of 254 nM.

In the case of `Cc1cn([C@@H]2C[C@@H](N=[N+]=[N-])[C@H](COP(=O)(O)OP(=O)(O)C(F)(F)P(=O)(O)O)O2)c(=O)[nH]c1=O`, the Ki was 41 nM.

`COP(=O)(O)C(F)(F)P(=O)(O)OP(=O)(O)OC[C@@H]1O[C@H](n2cc(C)c(=O)[nH]c2=O)C[C@H]1N=[N+]=[N-]` came in with a Ki of 597 nM.

On to `CCNP(=O)(O)C(F)(F)P(=O)(O)OP(=O)(O)OC[C@@H]1O[C@H](n2cc(C)c(=O)[nH]c2=O)C[C@H]1N=[N+]=[N-]`, for which the Ki is 415 nM.

`Cc1cn([C@@H]2C[C@@H](N=[N+]=[N-])[C@H](COP(=O)(O)OP(=O)(O)C(F)(F)P(=O)(O)Oc3ccccc3)O2)c(=O)[nH]c1=O` yielded a Ki of 303 nM.

`Cc1cn([C@@H]2C[C@@H](N=[N+]=[N-])[C@H](COP(=O)(O)OP(=O)(O)C(F)(F)P(N)(=O)O)O2)c(=O)[nH]c1=O` returned a Ki of 234 nM.

With `BP(=O)(OC[C@@H]1O[C@H](n2cc(C)c(=O)[nH]c2=O)C[C@H]1N=[N+]=[N-])OP(=O)(O)C(Cl)(Cl)P(=O)(O)O` (single isomer, unassigned), the Ki was determined as 93 nM.

As for `BP(=O)(OC[C@@H]1O[C@H](n2cc(C)c(=O)[nH]c2=O)C[C@H]1N=[N+]=[N-])OP(=O)(O)C(F)P(=O)(O)O` (single isomer, unassigned), the inhibition constant (Ki) was found to be 27 nM.

For `BP(=O)(OC[C@@H]1O[C@H](n2cc(C)c(=O)[nH]c2=O)C[C@H]1N=[N+]=[N-])OP(=O)(O)C(F)(F)P(=O)(O)O` (single isomer, unassigned; diastereomer I), the Ki came to 9.5 nM.

`BP(=O)(OC[C@@H]1O[C@H](n2cc(C)c(=O)[nH]c2=O)C[C@H]1N=[N+]=[N-])OP(=O)(O)C(Cl)(Cl)P(=O)(O)O` (single isomer, unassigned; diastereomer II): affinity was put at a Ki of 74 nM.

As for `BP(=O)(OC[C@@H]1O[C@H](n2cc(C)c(=O)[nH]c2=O)C[C@H]1N=[N+]=[N-])OP(=O)(O)C(F)(F)P(=O)(O)O` (single isomer, unassigned; diastereomer II), the Ki turned out to be 4560 nM.

As for `BP(=O)(OC[C@@H]1O[C@H](n2cc(C)c(=O)[nH]c2=O)C[C@H]1N=[N+]=[N-])OP(=O)(O)OP(=O)(O)O` (single isomer, unassigned; form 1), the inhibitory constant (Ki) is 9.6 nM.

With `Cc1cn([C@H]2C[C@H](N=[N+]=[N-])[C@@H](COP(=O)(O)OP(=O)(O)OP(=O)(O)O)O2)c(=O)[nH]c1=O` [ZIDOVUDINE TRIPHOSPHATE], affinity was put at a Ki of 8.4 nM.

System in another data set: not listed separately
The data set can be described thus: Stability in CEM cell extract. The settings on record: human, CEM (CCRF-CEM) cell extract. The data set is classed as ADME. In outline: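 Clarified lysate of CEM cells (10^7 cells per 100 µL Tris/glycerol/Triton buffer, freeze-thaw lysed) at 50% v/v, with 500 µM nucleotide mimic in 50 mM Tris-HCl pH 7.4 and 0.1 mM MgCl2, at 37 °C. Samples were taken from 0 to 48 h into cold methanol, dried and analysed by ion-pair reverse-phase HPLC. Half-life came from remaining parent, given as >48 h if over 50% remained intact; unmodified NTPs were controls.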
Turning to `BP(=O)(OC[C@@H]1O[C@H](n2cc(C)c(=O)[nH]c2=O)C[C@H]1N=[N+]=[N-])OP(=O)(O)C(F)(F)P(=O)(O)O` (single isomer, unassigned; diastereomer I), the half-life – broadly, how long it takes for the measured level to halve – was over 48 h.

As to `BP(=O)(OC[C@@H]1O[C@H](n2cc(C)c(=O)[nH]c2=O)C[C@H]1N=[N+]=[N-])OP(=O)(O)C(Cl)(Cl)P(=O)(O)O` (single isomer, unassigned; diastereomer II), the half-life is over 48 h.

A further data set deals with Human immunodeficiency virus 1. The data set can be described thus: Inhibition of HIV1 reverse transcriptase at 0.5 uM.
Settings: not given
The method, boiled down: as §1
Consider `Cc1cn([C@@H]2C[C@@H](N=[N+]=[N-])[C@H](COP(=O)(O)C(F)(F)P(=O)(O)OP(=O)(O)c3ccccc3)O2)c(=O)[nH]c1=O`, for which the inhibition – broadly, the percentage by which the read-out fell short of the control – is 11.5%.

`Cc1cn([C@@H]2C[C@@H](N=[N+]=[N-])[C@H](COP(=O)(O)OP(=O)(O)C(F)(F)P(=O)(O)N=[N+]=[N-])O2)c(=O)[nH]c1=O`: the inhibition was 24%.

Molecule `Cc1cn([C@@H]2C[C@@H](N=[N+]=[N-])[C@H](COP(=S)(S)OP(=O)(O)C(F)(F)P(=O)(O)O)O2)c(=O)[nH]c1=O` (stereo partly drawn) came in with an inhibition of 19%.

On to `BP(=O)(OC[C@@H]1O[C@H](n2cc(C)c(=O)[nH]c2=O)C[C@H]1N=[N+]=[N-])OP(=O)(O)C(F)P(=O)(O)O` (single isomer, unassigned; diastereomer IV), for which the inhibition was determined as 49%.

System in the next data set: not listed separately
The data set can be described thus: (§2) Stability in fetal calf serum at 500 uM at 37 degC. The settings on record: cattle, fetal calf serum. The class given is ADME, cell-free, Bos taurus. The method, boiled down: (§3)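 Fetal calf serum at 10% v/v final, with 500 µM nucleotide mimic in 50 mM Tris-HCl pH 7.4 and 0.1 mM MgCl2, at 37 °C. Timed aliquots were quenched in cold methanol, extracted, dried and run on ion-pair reverse-phase HPLC. Half-life came from remaining parent through 48 h, given as >48 h if over 50% remained; unmodified nucleoside triphosphates were positive controls.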
`BP(=O)(OC[C@@H]1O[C@H](n2cc(C)c(=O)[nH]c2=O)C[C@H]1N=[N+]=[N-])OP(=O)(O)C(F)(F)P(=O)(O)O` (single isomer, unassigned; diastereomer I) returned a half-life at 500 µM of over 48 h.

The molecule `BP(=O)(OC[C@@H]1O[C@H](n2cc(C)c(=O)[nH]c2=O)C[C@H]1N=[N+]=[N-])OP(=O)(O)C(Cl)(Cl)P(=O)(O)O` (single isomer, unassigned; diastereomer II) displayed a half-life at 500 µM of over 48 h.

In turn, `BP(=O)(OC[C@@H]1O[C@H](n2cc(C)c(=O)[nH]c2=O)C[C@H]1N=[N+]=[N-])OP(=O)(O)OP(=O)(O)O` (single isomer, unassigned; form 2) gave a half-life at 500 µM of 6 h.

`Nc1ncnc2c1ncn2[C@@H]1O[C@H](COP(=O)(O)OP(=O)(O)OP(=O)(O)O)[C@@H](O)[C@H]1O` [ADENOSINE TRIPHOSPHATE] gave a half-life at 500 µM of 2 h.

`Cc1cn([C@H]2C[C@H](O)[C@@H](COP(=O)(O)OP(=O)(O)OP(=O)(O)O)O2)c(=O)[nH]c1=O` [DEOXYTHYMIDINE_TRIPHOSPHATE] showed a half-life at 500 µM of 2 h.

On to `Cc1cn([C@H]2C[C@H](N=[N+]=[N-])[C@@H](COP(=O)(O)OP(=O)(O)OP(=O)(O)O)O2)c(=O)[nH]c1=O` [ZIDOVUDINE TRIPHOSPHATE], for which the half-life at 500 µM was 2 h.

For the next data set, the system named is Serum. The data set is described as §2. The class given is ADME, cell-free, Bos taurus. The settings on record: cattle, serum, 500 µM. The method, boiled down:
as §3
Turning to `BP(=O)(OC[C@@H]1O[C@H](n2cc(C)c(=O)[nH]c2=O)C[C@H]1N=[N+]=[N-])OP(=O)(O)C(Cl)(Cl)P(=O)(O)O` (single isomer, unassigned), the t1/2 turned out to be 45 h.

The molecule `BP(=O)(OC[C@@H]1O[C@H](n2cc(C)c(=O)[nH]c2=O)C[C@H]1N=[N+]=[N-])OP(=O)(O)OP(=O)(O)O` (single isomer, unassigned; form 1) displayed a t1/2 of 6 h.
